Data: ChEMBL document CHEMBL2086345, “Metabotropic glutamate receptor 5 negative allosteric modulators as novel tools for in vivo investigation” (ACS Med Chem Lett, 2012)
Values belong to the compound of their own block, whether it stands above or below them. The source made the active and inactive calls. No cut-off for these calls is given here.

Experiments:
[1] = target: T1, Metabotropic glutamate receptor 5 (Rattus norvegicus, UniProt P31424); experiment: Displacement of [3H]MPEP from mGluR5 in Sprague-Dawley rat brain membrane after 60 mins by liquid scintillation counting; assay type: cell membranes
[2] = target: T1, Metabotropic glutamate receptor 5; experiment: Inverse agonist activity at rat mGluR5 expressed in HEK293A cells coexpressing Gqalpha assessed as inhibition of basal D-myo-inositol 1 production by ELISA
[3] = target: Metabotropic glutamate receptor 5 (Rattus norvegicus) (UniProt P31424); experiment: Ratio of MPEP Ki to compound Ki for mGluR5 in Sprague-Dawley rat brain membrane; assay type: cell membranes
[4] = target: Metabotropic glutamate receptor 5 (Rattus norvegicus) (UniProt P31424); experiment: Inverse agonist activity at rat mGluR5 expressed in HEK293A cells coexpressing Gqalpha assessed as inhibition of quisqualic-induced D-myo-inositol 1 production by ELISA; assay type: functional, cell-based; conditions: HEK293-A
Procedure, shortened: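 IP₃ production was gauged indirectly by IP-One ELISA for IP₁ accumulation. Dose–response curves were run without agonist and in the presence of 1 μM quisqualic acid.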

Mus musculus [5] = experiment: Anxiolytic activity in ip dosed Swiss Webster mouse assessed as increase in locomotor activity administered as single dose 15 mins prior to testing by open-field test; assay type: functional, organism-based
Procedure, shortened: (§1)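 Open-field test in mice. Drugs were suspended in 2% ethanol/10% Tween 80/water (MTEP in saline) and given ip 15 min before testing. Locomotor activity and time in the center region were recorded. n = 10–12 per dose, means ± SEM. Each dose was compared with its within-group vehicle cohort by one-way ANOVA with Bonferroni post hoc test.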

Mus musculus [6] = experiment: Anxiolytic activity in ip dosed Swiss Webster mouse assessed as increase in time spent in the centre region administered as single dose 15 mins prior to testing by open-field test; assay type: functional, organism-based; procedure, shortened: as §1
Mus musculus [7] = experiment: Anxiolytic activity in ip dosed Swiss Webster mouse assessed as increase in time spent in light compartment administered as single dose 15 mins prior to testing by light-dark box test; assay type: functional, organism-based
Procedure, shortened: (§2)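 Light–dark box test in mice. Drugs were given ip 15 min pretest in a 2% ethanol, 10% Tween 80 and water suspension (MTEP in saline). Read-outs were the proportion of time in the light compartment and the number of light–dark transitions. n = 10–12 per dose, means ± SEM. One-way ANOVA with Bonferroni test against the within-group vehicle cohort.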

Mus musculus [8] = experiment: Anxiolytic activity in ip dosed Swiss Webster mouse assessed as increase in number of compartment transitions administered as single dose 15 mins prior to testing by light-dark box test; assay type: functional, organism-based; procedure, shortened: as §2
Mus musculus [9] = experiment: Anxiolytic activity in Swiss Webster mouse assessed as increase in locomotor activity at 0.1 to 0.3 mg/kg, ip administered as single dose 15 mins prior to testing by open-field test; assay type: functional, organism-based; procedure, shortened: as §1
Mus musculus [10] = experiment: Anxiolytic activity in Swiss Webster mouse assessed as increase in time spent in the centre region at 0.1 to 0.3 mg/kg, ip administered as single dose 15 mins prior to testing by open-field test; assay type: functional, organism-based; procedure, shortened: as §1
Mus musculus [11] = experiment: Anxiolytic activity in Swiss Webster mouse assessed as increase in time spent in light compartment at 0.1 to 0.3 mg/kg, ip administered as single dose 15 mins prior to testing by light-dark box test; assay type: functional, organism-based; procedure, shortened: as §2
Mus musculus [12] = experiment: Anxiolytic activity in Swiss Webster mouse assessed as increase in number of compartment transitions at 0.1 to 0.3 mg/kg, ip administered as single dose 15 mins prior to testing by light-dark box test; assay type: functional, organism-based; procedure, shortened: as §2
Mus musculus [13] = experiment: Anxiolytic activity in Swiss Webster mouse assessed as increase in locomotor activity at 3 mg/kg, ip administered as single dose 15 mins prior to testing by open-field test; assay type: functional, organism-based; design: dose 3 mg/kg; procedure, shortened: as §1
Mus musculus [14] = experiment: Anxiolytic activity in Swiss Webster mouse assessed as increase in time spent in the centre region at 3 mg/kg, ip administered as single dose 15 mins prior to testing by open-field test; assay type: functional, organism-based; design: dose 3 mg/kg; procedure, shortened: as §1
Mus musculus [15] = experiment: Anxiolytic activity in Swiss Webster mouse assessed as increase in time spent in light compartment at 3 mg/kg, ip administered as single dose 15 mins prior to testing by light-dark box test; assay type: functional, organism-based; design: dose 3 mg/kg; procedure, shortened: as §2
Mus musculus [16] = experiment: Anxiolytic activity in Swiss Webster mouse assessed as increase in number of compartment transitions at 3 mg/kg, ip administered as single dose 15 mins prior to testing by light-dark box test; assay type: functional, organism-based; design: dose 3 mg/kg; procedure, shortened: as §2
Mus musculus [17] = experiment: Anxiolytic activity in Swiss Webster mouse assessed as increase in locomotor activity at 10 mg/kg, ip administered as single dose 15 mins prior to testing by open-field test; assay type: functional, organism-based; design: dose 10 mg/kg; procedure, shortened: as §1
Mus musculus [18] = experiment: Anxiolytic activity in Swiss Webster mouse assessed as increase in time spent in the centre region at 10 mg/kg, ip administered as single dose 15 mins prior to testing by open-field test; assay type: functional, organism-based; design: dose 10 mg/kg; procedure, shortened: as §1
Mus musculus [19] = experiment: Anxiolytic activity in Swiss Webster mouse assessed as increase in time spent in light compartment at 10 mg/kg, ip administered as single dose 15 mins prior to testing by light-dark box test; assay type: functional, organism-based; design: dose 10 mg/kg; procedure, shortened: as §2
Mus musculus [20] = experiment: Anxiolytic activity in Swiss Webster mouse assessed as increase in number of compartment transitions at 10 mg/kg, ip administered as single dose 15 mins prior to testing by light-dark box test; assay type: functional, organism-based; design: dose 10 mg/kg; procedure, shortened: as §2
Mus musculus [21] = experiment: Anxiolytic activity in Swiss Webster mouse assessed as increase in locomotor activity at 0.3 mg/kg, ip administered as single dose 15 mins prior to testing by open-field test; assay type: functional, organism-based; design: dose 0.3 mg/kg; procedure, shortened: as §1
Mus musculus [22] = experiment: Anxiolytic activity in Swiss Webster mouse assessed as increase in time spent in the centre region at 0.3 mg/kg, ip administered as single dose 15 mins prior to testing by open-field test; assay type: functional, organism-based; design: dose 0.3 mg/kg; procedure, shortened: as §1
Mus musculus [23] = experiment: Anxiolytic activity in Swiss Webster mouse assessed as increase in time spent in light compartment at 0.3 mg/kg, ip administered as single dose 15 mins prior to testing by light-dark box test; assay type: functional, organism-based; design: dose 0.3 mg/kg; procedure, shortened: as §2
Mus musculus [24] = experiment: Anxiolytic activity in Swiss Webster mouse assessed as increase in number of compartment transitions at 0.3 mg/kg, ip administered as single dose 15 mins prior to testing by light-dark box test; assay type: functional, organism-based; design: dose 0.3 mg/kg; procedure, shortened: as §2
Mus musculus [25] = experiment: Anxiolytic activity in Swiss Webster mouse assessed as increase in locomotor activity at 30 mg/kg, ip administered as single dose 15 mins prior to testing by open-field test; assay type: functional, organism-based; design: dose 30 mg/kg; procedure, shortened: as §1
Mus musculus [26] = experiment: Anxiolytic activity in Swiss Webster mouse assessed as increase in time spent in the centre region at 30 mg/kg, ip administered as single dose 15 mins prior to testing by open-field test; assay type: functional, organism-based; design: dose 30 mg/kg; procedure, shortened: as §1
Mus musculus [27] = experiment: Anxiolytic activity in Swiss Webster mouse assessed as increase in time spent in light compartment at 30 mg/kg, ip administered as single dose 15 mins prior to testing by light-dark box test; assay type: functional, organism-based; design: dose 30 mg/kg; procedure, shortened: as §2
Mus musculus [28] = experiment: Anxiolytic activity in Swiss Webster mouse assessed as increase in number of compartment transitions at 30 mg/kg, ip administered as single dose 15 mins prior to testing by light-dark box test; assay type: functional, organism-based; design: dose 30 mg/kg; procedure, shortened: as §2
Mus musculus [29] = experiment: Anxiolytic activity in Swiss Webster mouse assessed as increase in locomotor activity at 3 to 30 mg/kg, ip administered as single dose 15 mins prior to testing by open-field test; assay type: functional, organism-based; procedure, shortened: as §1
Mus musculus [30] = experiment: Anxiolytic activity in Swiss Webster mouse assessed as increase in time spent in the centre region at 3 to 30 mg/kg, ip administered as single dose 15 mins prior to testing by open-field test; assay type: functional, organism-based; procedure, shortened: as §1
Mus musculus [31] = experiment: Anxiolytic activity in Swiss Webster mouse assessed as increase in time spent in light compartment at 3 to 30 mg/kg, ip administered as single dose 15 mins prior to testing by light-dark box test; assay type: functional, organism-based; procedure, shortened: as §2
Mus musculus [32] = experiment: Anxiolytic activity in Swiss Webster mouse assessed as increase in number of compartment transitions at 3 to 30 mg/kg, ip administered as single dose 15 mins prior to testing by light-dark box test; assay type: functional, organism-based; procedure, shortened: as §2

T1 sequence (P31424 whole entry): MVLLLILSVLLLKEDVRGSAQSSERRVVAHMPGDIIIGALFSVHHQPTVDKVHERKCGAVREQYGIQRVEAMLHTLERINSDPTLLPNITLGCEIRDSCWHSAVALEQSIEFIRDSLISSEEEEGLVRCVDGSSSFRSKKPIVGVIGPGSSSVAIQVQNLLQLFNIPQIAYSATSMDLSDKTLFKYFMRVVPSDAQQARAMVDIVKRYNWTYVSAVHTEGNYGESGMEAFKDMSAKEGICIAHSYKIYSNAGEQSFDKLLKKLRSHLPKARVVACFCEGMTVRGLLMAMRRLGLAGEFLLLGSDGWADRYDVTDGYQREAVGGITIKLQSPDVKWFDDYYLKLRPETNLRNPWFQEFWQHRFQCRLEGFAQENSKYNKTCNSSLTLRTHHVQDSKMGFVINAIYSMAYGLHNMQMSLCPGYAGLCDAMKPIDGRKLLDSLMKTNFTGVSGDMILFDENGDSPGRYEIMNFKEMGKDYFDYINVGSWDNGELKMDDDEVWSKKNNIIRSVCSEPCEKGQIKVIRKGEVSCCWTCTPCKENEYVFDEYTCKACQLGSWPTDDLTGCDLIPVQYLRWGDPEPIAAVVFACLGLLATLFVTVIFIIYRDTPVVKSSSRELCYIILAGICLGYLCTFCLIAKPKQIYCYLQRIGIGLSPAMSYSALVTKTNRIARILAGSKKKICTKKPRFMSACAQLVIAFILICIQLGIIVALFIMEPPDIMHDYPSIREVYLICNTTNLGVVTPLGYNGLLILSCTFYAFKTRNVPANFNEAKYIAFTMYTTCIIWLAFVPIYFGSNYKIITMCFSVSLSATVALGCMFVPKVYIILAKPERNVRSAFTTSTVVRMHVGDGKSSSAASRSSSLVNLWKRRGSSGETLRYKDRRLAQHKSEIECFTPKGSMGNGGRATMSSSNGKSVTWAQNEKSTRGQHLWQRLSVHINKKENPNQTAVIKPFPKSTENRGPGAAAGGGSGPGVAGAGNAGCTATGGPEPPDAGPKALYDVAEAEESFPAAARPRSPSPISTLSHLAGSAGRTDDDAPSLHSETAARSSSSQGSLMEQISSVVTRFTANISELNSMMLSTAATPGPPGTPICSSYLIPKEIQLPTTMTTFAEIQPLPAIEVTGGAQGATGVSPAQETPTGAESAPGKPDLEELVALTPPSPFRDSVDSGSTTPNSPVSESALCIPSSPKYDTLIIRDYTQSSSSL
Sequence of Metabotropic glutamate receptor 5 (Rattus norvegicus) (P31424 21-1203 limits assumed): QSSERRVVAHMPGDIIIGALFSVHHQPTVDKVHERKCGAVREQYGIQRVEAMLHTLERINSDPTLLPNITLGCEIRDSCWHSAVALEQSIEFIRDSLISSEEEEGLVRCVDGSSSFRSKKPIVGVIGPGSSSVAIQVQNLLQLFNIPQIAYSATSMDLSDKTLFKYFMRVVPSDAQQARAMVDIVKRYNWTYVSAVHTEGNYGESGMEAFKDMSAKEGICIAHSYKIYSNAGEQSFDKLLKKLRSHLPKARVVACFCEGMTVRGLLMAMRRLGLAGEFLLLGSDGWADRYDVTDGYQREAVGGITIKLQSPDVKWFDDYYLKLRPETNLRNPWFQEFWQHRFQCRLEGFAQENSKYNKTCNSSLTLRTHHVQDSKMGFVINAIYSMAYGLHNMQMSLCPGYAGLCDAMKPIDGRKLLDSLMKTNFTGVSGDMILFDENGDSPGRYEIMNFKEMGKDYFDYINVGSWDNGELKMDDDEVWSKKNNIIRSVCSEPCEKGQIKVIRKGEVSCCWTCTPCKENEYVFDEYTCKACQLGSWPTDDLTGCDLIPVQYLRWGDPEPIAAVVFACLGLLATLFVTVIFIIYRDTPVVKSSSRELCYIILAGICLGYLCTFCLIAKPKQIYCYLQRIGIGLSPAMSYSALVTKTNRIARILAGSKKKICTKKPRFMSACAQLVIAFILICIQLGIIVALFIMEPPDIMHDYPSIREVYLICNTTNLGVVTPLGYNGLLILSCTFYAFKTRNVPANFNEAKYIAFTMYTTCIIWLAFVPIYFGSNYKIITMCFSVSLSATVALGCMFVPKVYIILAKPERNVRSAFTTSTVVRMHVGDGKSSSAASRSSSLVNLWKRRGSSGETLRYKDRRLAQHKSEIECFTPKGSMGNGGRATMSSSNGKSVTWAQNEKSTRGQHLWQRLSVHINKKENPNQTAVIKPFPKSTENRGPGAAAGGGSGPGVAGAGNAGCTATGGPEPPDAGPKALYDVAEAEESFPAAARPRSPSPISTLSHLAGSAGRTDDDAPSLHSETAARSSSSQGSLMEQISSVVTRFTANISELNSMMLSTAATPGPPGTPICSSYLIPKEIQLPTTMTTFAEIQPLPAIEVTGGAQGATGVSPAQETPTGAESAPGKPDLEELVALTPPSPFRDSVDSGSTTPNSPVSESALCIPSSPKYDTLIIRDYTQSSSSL

Ki [1]: 7.5 nM
IC50 [2]: 50 nM
Structure (SMILES): N#Cc1cc(F)cc(C#Cc2cccc(CO)n2)c1

Ki [1]: 2.7 nM
Ratio Ki [3]: 6
inhibition [4]: Dose-dependent effect
IC50 [2]: 9 nM
Structure (SMILES): N#Cc1cc(F)cc(C#Cc2cccc(C#N)n2)c1
Activity (Mus musculus [5]): Dose-dependent effect
Activity (Mus musculus [6]): Dose-dependent effect
Activity (Mus musculus [7]): Dose-dependent effect
Activity (Mus musculus [8]): Dose-dependent effect
Activity (Mus musculus [9]): Active
Activity (Mus musculus [10]): Active
Activity (Mus musculus [11]): Active
Activity (Mus musculus [12]): Active
Activity (Mus musculus [13]): inactive
Activity (Mus musculus [14]): inactive
Activity (Mus musculus [15]): inactive
Activity (Mus musculus [16]): inactive

Ki [1]: 150 nM
IC50 [2]: 210 nM
Structure (SMILES): N#Cc1cccc(C#Cc2cccc(F)n2)c1

inhibition [4]: Dose-dependent effect
Structure (SMILES): Cc1nc(C#Cc2cccnc2)cs1
Activity (Mus musculus [5]): Dose-dependent effect
Activity (Mus musculus [6]): Dose-dependent effect
Activity (Mus musculus [7]): Dose-dependent effect
Activity (Mus musculus [8]): Dose-dependent effect
Activity (Mus musculus [17]): Active
Activity (Mus musculus [18]): Active
Activity (Mus musculus [19]): Active
Activity (Mus musculus [20]): Active

Ki [1]: 1.04 nM
IC50 [2]: 13 nM
Structure (SMILES): Cc1cccc(C#Cc2cccc(C#N)c2)n1

Ki [1]: 40 nM
IC50 [2]: 400 nM
Structure (SMILES): COc1cccc(C#Cc2cc(F)cc(C#N)c2)n1

Ki [1]: 64 nM
IC50 [2]: 240 nM
Structure (SMILES): CC(=O)c1cccc(C#Cc2cc(F)cc(C#N)c2)n1

Ki [1]: > 10000 nM
Structure (SMILES): N#Cc1cccc(C#Cc2cccc(C(N)=O)c2)n1

Ki [1]: 1.29 nM
IC50 [2]: 3.4 nM
Structure (SMILES): COc1cc(C#N)cc(C#Cc2cccc(C)n2)c1

Ki [1]: 41 nM
IC50 [2]: 80 nM
Structure (SMILES): N#Cc1cc(F)cc(C#Cc2cccc(F)n2)c1

Ki [1]: 45 nM
IC50 [2]: 700 nM
Structure (SMILES): CCCCc1cccc(C#Cc2cccc(C#N)c2)n1

Ki [1]: 8.2 nM
IC50 [2]: 20 nM
Structure (SMILES): N#Cc1cccc(C#Cc2cccc(C#N)n2)c1

Ki [1]: 0.67 nM
Ratio Ki [3]: 24
inhibition [4]: Dose-dependent effect
IC50 [2]: 2.4 nM
Structure (SMILES): Cc1cccc(C#Cc2cc(F)cc(C#N)c2)n1
Activity (Mus musculus [5]): Dose-dependent effect
Activity (Mus musculus [6]): Dose-dependent effect
Activity (Mus musculus [7]): Dose-dependent effect
Activity (Mus musculus [8]): Dose-dependent effect
Activity (Mus musculus [21]): Active
Activity (Mus musculus [22]): Active
Activity (Mus musculus [23]): Active
Activity (Mus musculus [24]): Active
Activity (Mus musculus [13]): Active
Activity (Mus musculus [14]): inactive
Activity (Mus musculus [15]): inactive
Activity (Mus musculus [16]): inactive

inhibition [4]: Dose-dependent effect
Structure (SMILES): Cc1cccc(C#Cc2ccccc2)n1
Activity (Mus musculus [25]): Active
Activity (Mus musculus [26]): inactive
Activity (Mus musculus [27]): inactive
Activity (Mus musculus [28]): inactive
Activity (Mus musculus [5]): Dose-dependent effect
Activity (Mus musculus [6]): Dose-dependent effect
Activity (Mus musculus [7]): Dose-dependent effect
Activity (Mus musculus [8]): Dose-dependent effect
Activity (Mus musculus [29]): Active
Activity (Mus musculus [30]): Active
Activity (Mus musculus [31]): Active
Activity (Mus musculus [32]): Active

Ki [1]: 3.4 nM
IC50 [2]: 80 nM
Structure (SMILES): CCc1cccc(C#Cc2cccc(C#N)c2)n1

Ki [1]: > 10000 nM
Structure (SMILES): N#Cc1cncc(C#Cc2cccc(CO)n2)c1

Ki [1]: 114 nM
IC50 [2]: 300 nM
Structure (SMILES): CC(=O)c1cccc(C#Cc2cccc(C#N)c2)n1

Ki [1]: 52 nM
IC50 [2]: 500 nM
Structure (SMILES): N#Cc1cncc(C#Cc2cccc(C#N)n2)c1

Ki [1]: 55 nM
IC50 [2]: 200 nM
Structure (SMILES): COc1cccc(C#Cc2cncc(C#N)c2)n1

Ki [1]: > 10000 nM
Structure (SMILES): N#Cc1cccc(C#Cc2cc(F)cc(C(N)=O)c2)n1

Ki [1]: 200 nM
IC50 [2]: 300 nM
Structure (SMILES): COc1cccc(C#Cc2cccc(C#N)c2)n1

Ki [1]: 37 nM
IC50 [2]: 30 nM
Structure (SMILES): N#Cc1cccc(C#Cc2cccc(CO)n2)c1
